Test results from publication PMC8606320 (Bioorganic & Medicinal Chemistry, 2021).

Assays:
[1] = test system: SARS-CoV-2; conditions: COVID-19 patients, on the 6th day; cited from earlier work
[2] = test system: SARS-CoV-2; format: cell-based
[3] = In vivo acute toxicity assay; conditions: oral 230 mg/kg twice a day
Method in brief: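 Test compounds as sulfate salts, dissolved in physiological saline. Mice (25 g) were fasted overnight: 16 male and 16 female in four groups (n = 8), male and female vehicle controls and male and female test groups. They were dosed intragastrically with vehicle or 230 mg/kg twice a day. Death, daily behaviour and body weight were monitored for 20 days, and survival was plotted as curves.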

For `CCN(CCO)CCCC(C)Nc1ccnc2cc(Cl)ccc12.O=S(=O)(O)O` (racemic) [Rac-HCQ, hydroxychloroquine, reference compound], the “nasopharyngeal swab virus negative rate” value [1] is listed as 57.1% and the “inhibition of cytopathic changes caused by the virus” value [2] is listed as “complete inhibition”.
With `CCC(CC)COC(=O)[C@H](C)N[P@](=O)(OC[C@H]1O[C@@](C#N)(c2ccc3c(N)ncnn23)[C@H](O)[C@@H]1O)Oc1ccccc1` [Remdesivir, reference compound] the “inhibition of the occurrence of lesions (CPE)” value [2] was “completely inhibited”.
With “(R)-2-((4-((7-chloroquinolin-4-yl) amino) pentyl) (ethyl) amino) ethan-1-ol sulfate [R-HCQ]” the “tolerability in mice compared to Rac-HCQ and S-HCQ” value [3] was “better tolerated”, the “day until which mice performed well” value ([3]; monitored 20 days) was 12 dpd and the “inhibition of cytopathic changes caused by the virus” value [2] was “complete inhibition”.
For “(S)-2-((4-((7-chloroquinolin-4-yl) amino) pentyl) (ethyl) amino) ethan-1-ol sulfate [S-HCQ]”, the “day at which mice appeared malaise” value ([3]; monitored 20 days) was 9 dpd and the “inhibition of cytopathic changes caused by the virus” value [2] was “complete inhibition”.
